Results published in ChEMBL document CHEMBL4480410, “Targeting the MKK7-JNK (Mitogen-Activated Protein Kinase Kinase 7-c-Jun N-Terminal Kinase) Pathway with Covalent Inhibitors” (J Med Chem, 2019).
≈ marks a conversion by molar mass, not a printed value. Calls of active or inactive are those of the source. The calls are words filed in the database; no cut-off is given here.

Key:
[1] = molecular target: Serine/threonine-protein kinase mTOR (Homo sapiens) (UniProt P42345); experiment: Inhibition of mTOR (unknown origin) at 1 uM by proQinase-based assay relative to control
[2] = molecular target: T1, Dual specificity mitogen-activated protein kinase kinase 7 (Mus musculus) (UniProt Q8CE90); experiment: Inhibition of MKK7 in mouse DRG cells assessed as reduction in JNK phosphorylation at 1 uM after 2 hrs by Western blot analysis; type: cell-based
T1 sequence (whole entry): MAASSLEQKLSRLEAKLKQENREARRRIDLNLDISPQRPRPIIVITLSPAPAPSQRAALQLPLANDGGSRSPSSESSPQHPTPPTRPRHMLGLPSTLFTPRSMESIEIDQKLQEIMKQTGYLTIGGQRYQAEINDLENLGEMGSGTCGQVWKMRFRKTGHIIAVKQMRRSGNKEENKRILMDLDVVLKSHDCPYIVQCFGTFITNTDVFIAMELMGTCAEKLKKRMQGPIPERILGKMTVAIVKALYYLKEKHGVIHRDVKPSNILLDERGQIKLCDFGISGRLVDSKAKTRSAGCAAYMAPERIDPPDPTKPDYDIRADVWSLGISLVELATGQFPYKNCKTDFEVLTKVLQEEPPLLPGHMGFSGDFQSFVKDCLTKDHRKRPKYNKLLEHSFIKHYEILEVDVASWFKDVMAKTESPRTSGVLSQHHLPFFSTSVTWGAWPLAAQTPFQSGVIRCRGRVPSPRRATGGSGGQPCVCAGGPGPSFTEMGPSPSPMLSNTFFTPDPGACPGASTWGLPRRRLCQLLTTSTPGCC
Method in brief: (§1)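 Dissociated DRG neurons plated on laminin for 3 h, medium replaced, compound added for a further 2 h. Neurons lysed in RIPA buffer with phosphatase inhibitors. Western blots probed for phospho-cJun, cJun, phospho-JNK and JNK.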

[3] = molecular target: Tyrosine-protein kinase Blk (Homo sapiens) (UniProt P51451); experiment: Inhibition of BLK (unknown origin) at 1 uM by proQinase-based assay relative to control
[4] = molecular target: T1, Dual specificity mitogen-activated protein kinase kinase 7 (Mus musculus); experiment: Inhibition of MKK7 in mouse DRG cells assessed as reduction in cJUN phosphorylation at 1 uM after 2 hrs by Western blot analysis; type: cell-based; method in brief: as §1
[5] = molecular target: T2, Dual specificity mitogen-activated protein kinase kinase 7 (Homo sapiens) (UniProt O14733); experiment: Covalent binding affinity to MKK7 (unknown origin) assessed as formation of covalent bond with Cys218 residues by MS/MS analysis
T2 sequence (whole entry): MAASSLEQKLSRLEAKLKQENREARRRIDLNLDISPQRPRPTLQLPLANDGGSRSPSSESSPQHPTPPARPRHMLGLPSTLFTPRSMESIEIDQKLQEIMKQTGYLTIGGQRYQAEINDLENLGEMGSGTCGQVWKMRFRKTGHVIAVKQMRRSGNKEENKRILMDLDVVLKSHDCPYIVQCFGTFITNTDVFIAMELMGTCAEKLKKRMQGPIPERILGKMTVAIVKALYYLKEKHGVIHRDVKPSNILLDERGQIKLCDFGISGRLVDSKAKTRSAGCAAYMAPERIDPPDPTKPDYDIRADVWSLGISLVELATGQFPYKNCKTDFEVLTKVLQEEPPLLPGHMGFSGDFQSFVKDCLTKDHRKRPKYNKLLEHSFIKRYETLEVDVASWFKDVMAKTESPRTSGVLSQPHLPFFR
Method in brief: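 Protein at 1 mg/mL incubated with 2-fold molar excess of compound, 30 min on ice, then denatured and run on 15% SDS gel. Band excised, reduced with 50 mM DTT (1 h, 37 °C), alkylated with 55 mM iodoacetamide (1 h, 20 °C), digested with 0.1 mg/mL trypsin 20 h at 30 °C, acidified with TFA. Analysed by ion-trap MS/MS.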

[6] = Apparent permeability across basolateral to apical side in human Caco2 cells at 5 uM after 2 hrs by transwell membrane based assay; type: ADME, cell-based, Caco-2; conditions: Caco-2
Method in brief: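 10 mM DMSO stock diluted to 5 µM final in HBSS pH 7.4; 2 h at 37 °C, 5% CO2 on Caco-2 monolayers grown 21 days on transwell membranes.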

[7] = Kinetic solubility of the compound in Hepes buffer at pH 7.4 after 90 mins; type: physicochemical; conditions: read-out: Kinetic_solubility
Method in brief: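 Compound diluted from 10 mM DMSO stock to 500 µM final in 50 mM Hepes, pH 7.4, shaken 90 min at room temperature. Filtered through 0.2 µm PVDF, then OD scanned 250–500 nm in 10 nm steps. Solubility taken from AUC, normalized to a dilution in acetonitrile.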

[8] = Apparent permeability across apical to basolateral side in MDCK2-MDR1 cells at 10 uM after 2 hrs by transwell membrane based assay; type: ADME, cell-based, Canis lupus familiaris; conditions: dog, MDCK-MDR1
Method in brief: (§2)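 Compound at 10 µM in HBSS added to apical or basolateral side of MDCKII-MDR1 monolayer, 2 h at 37 °C. Both sides quantified by LC-MS/MS; Papp A–B or B–A from receiver concentration and volume, time, membrane area and initial donor concentration.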

[9] = molecular target: T3, Tyrosine-protein kinase ITK/TSK (Homo sapiens) (UniProt Q08881); experiment: Inhibition of ITK (unknown origin) at 1 uM by proQinase-based assay relative to control
T3 sequence (whole entry): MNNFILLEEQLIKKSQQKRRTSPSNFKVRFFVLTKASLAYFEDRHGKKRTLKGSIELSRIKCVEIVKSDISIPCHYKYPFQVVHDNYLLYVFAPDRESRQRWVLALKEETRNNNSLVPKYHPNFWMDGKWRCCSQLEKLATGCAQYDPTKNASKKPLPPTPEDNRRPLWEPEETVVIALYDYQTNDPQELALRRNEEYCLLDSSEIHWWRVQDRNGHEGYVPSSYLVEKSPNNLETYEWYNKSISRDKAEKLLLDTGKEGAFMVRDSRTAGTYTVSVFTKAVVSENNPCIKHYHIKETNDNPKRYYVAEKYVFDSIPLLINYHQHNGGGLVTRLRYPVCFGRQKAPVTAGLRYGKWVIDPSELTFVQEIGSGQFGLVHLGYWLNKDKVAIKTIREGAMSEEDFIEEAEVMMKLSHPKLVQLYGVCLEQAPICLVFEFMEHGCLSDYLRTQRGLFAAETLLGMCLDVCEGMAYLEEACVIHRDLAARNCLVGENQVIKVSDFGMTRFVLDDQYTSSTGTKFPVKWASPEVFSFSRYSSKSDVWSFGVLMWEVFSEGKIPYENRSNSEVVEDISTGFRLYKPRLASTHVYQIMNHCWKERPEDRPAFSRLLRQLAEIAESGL

[10] = Apparent permeability across basolateral to apical side in MDCK2-MDR1 cells at 10 uM after 2 hrs by transwell membrane based assay; type: ADME, cell-based, Canis lupus familiaris; conditions: dog, MDCK-MDR1; method in brief: as §2
[11] = Protein binding in mouse plasma at 5 uM after 6 hrs by LC/MS analysis; type: ADME, cell-free; conditions: read-out: PPB (converted)
Method in brief: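 Equilibrium dialysis of plasma with compound at 5 µM, 6 h at 37 °C; final compound concentrations determined by LC/MS to give percent bound.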

[12] = molecular target: Ribosomal protein S6 kinase (Homo sapiens) (UniProt P51812+Q9UBS0+O75676+Q15349+O75582+P23443+Q9UK32+Q15418); experiment: Inhibition of SK6 (unknown origin) at 1 uM by proQinase-based assay relative to control; type: protein assay
in vitro = conditions: human, liver microsomes

Chain of Tyrosine-protein kinase Blk (Homo sapiens) (P51451 2-505 limits assumed): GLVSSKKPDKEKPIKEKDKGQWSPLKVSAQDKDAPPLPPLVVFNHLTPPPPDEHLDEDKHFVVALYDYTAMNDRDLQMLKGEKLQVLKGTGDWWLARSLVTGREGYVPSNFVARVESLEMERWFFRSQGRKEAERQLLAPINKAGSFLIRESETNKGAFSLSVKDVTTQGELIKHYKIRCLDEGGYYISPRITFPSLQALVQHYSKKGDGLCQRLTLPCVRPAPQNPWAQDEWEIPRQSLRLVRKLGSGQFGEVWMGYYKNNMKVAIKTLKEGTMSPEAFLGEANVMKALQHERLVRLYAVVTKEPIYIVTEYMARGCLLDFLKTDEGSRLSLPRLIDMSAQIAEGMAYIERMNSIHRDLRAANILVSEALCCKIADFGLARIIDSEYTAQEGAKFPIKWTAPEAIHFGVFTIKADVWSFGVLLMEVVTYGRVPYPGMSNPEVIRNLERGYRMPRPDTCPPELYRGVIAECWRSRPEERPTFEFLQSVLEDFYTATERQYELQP

inhibition [1]: > 50% | inhibition [2]: Active | inhibition [3]: > 50% | inhibition [4]: Active | Activity [5]: Active | Papp B→A at 2 h, 5 µM [6]: 13 ×10⁻⁶ cm/s | solubility kinetic at 1.5 h [7]: 8 µM (≈ 3.66 µg/mL) | Papp A→B at 2 h, 10 µM [8]: 9 ×10⁻⁶ cm/s | inhibition [9]: > 50% | Papp B→A at 2 h, 10 µM [10]: 4 ×10⁻⁶ cm/s | fraction unbound at 6 h, 5 µM [11]: 0.073 | inhibition [12]: > 50% | microsomal CLint at 1 h, 3 µM (in vitro): 154 µL/min/mg
Structure (SMILES): C=CC(=O)N1CCC[C@@H](n2nc(-c3cn(-c4ccc(C(C)=O)cc4)nn3)c3c(N)ncnc32)C1
